# ChEMBL document CHEMBL5316351, “Development of a Covalent Inhibitor of c-Jun N-Terminal Protein Kinase (JNK) 2/3 with Selectivity over JNK1” (J Med Chem, 2023)
# Calls of active or inactive are those of the source. The calls are words filed in the database; no cut-off is given here.
# Experiments:
# Homo sapiens [1] = species on record: Homo sapiens; assay: Selectivity ratio of IC50 for His-tagged human recombinant JNK1 expressed in insect cells to His-tagged human recombinant JNK2 expressed in baculovirus expression system
# Method in brief: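 Z′-Lyte kinase assays of JNK1 and JNK2 with 100 μM ATP and 1 h compound incubation. Fixed time point IC50 was determined in duplicate. The selectivity ratio is JNK1 IC50 over JNK2 IC50.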
# [2] = target: T1, Mitogen-activated protein kinase 8 (Homo sapiens, UniProt P45983); assay: Inhibition of His-tagged human recombinant JNK1 expressed in insect cells incubated for 1 hr in presence of ATP by Z'-Lyte assay; design: species or system Insect cell
# [3] = target: T2, Mitogen-activated protein kinase 9 (Homo sapiens, UniProt P45984); assay: Inhibition of His-tagged human recombinant JNK2 expressed in baculovirus expression system incubated for 1 hr in presence of ATP by Z'-Lyte assay
# Target sequence in this assay (P45984 whole entry, the tested form may be a part): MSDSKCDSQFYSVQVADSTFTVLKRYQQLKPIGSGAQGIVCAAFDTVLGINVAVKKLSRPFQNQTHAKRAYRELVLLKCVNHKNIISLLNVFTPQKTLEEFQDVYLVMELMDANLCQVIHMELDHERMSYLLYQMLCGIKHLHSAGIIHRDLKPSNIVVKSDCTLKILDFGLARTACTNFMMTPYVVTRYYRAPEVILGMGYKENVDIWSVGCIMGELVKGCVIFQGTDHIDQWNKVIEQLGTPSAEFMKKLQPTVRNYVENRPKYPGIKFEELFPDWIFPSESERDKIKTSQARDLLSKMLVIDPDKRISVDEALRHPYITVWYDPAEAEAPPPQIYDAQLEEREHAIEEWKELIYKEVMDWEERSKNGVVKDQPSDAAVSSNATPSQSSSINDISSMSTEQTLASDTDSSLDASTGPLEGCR
# [4] = target: T3, 1-phosphatidylinositol 3-phosphate 5-kinase (Homo sapiens, UniProt Q9Y2I7); assay: Inhibition of Nano-Luc fused PIKFYVE (unknown origin) expressed in HEK293T cells pretreated for 3 hrs followed by K8-tarcer addition and measured after 1 hr by NanoBRET assay; format: cell-based
# [5] = target: T3, 1-phosphatidylinositol 3-phosphate 5-kinase; assay: Inhibition of PIKFYVE in human MDA-MB-231 cells assessed as vacuole formation at 4 uM measured after 3 days by bright field microscopy; format: cell-based; conditions: time 3.0 day
# Method in brief: (§1)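 MDA-MB-231 cells (DMEM, 10% FBS) seeded, next day treated with inhibitor or DMSO; after 3 days imaged by bright-field microscopy at 20× for vacuoles.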
# MM1.S = assay: Antiproliferative activity against human MM1.S cells assessed as inhibition of cell growth rate measured after 72 hrs by CellTiter-Glo luminescent assay; format: functional
# [6] = Antiproliferative activity against human HAP1 cells assessed as inhibition of cell growth incubated for 3 days by CellTiter-Glo luminescent assay; format: functional, cell-based; conditions: HAP1, 72 h
# HAP1 = assay: Antiproliferative activity against human HAP1 cells assessed as inhibition of cell growth incubated for 3 days in presence of VX745 by CellTiter-Glo luminescent assay; format: functional, cell-based; conditions: time 3.0 day
# [7] = target: T4, Mitogen-activated protein kinase 14 (Homo sapiens, UniProt Q16539); assay: Inhibition of Nano-Luc fused p38alpha (unknown origin) expressed in HEK293T cells pretreated for 3 hrs followed by K5-tarcer addition and measured after 1 hr by NanoBRET assay; format: cell-based; conditions: time 4.0 hrs
# [8] = target: T2, Mitogen-activated protein kinase 9; assay: Inhibition of Nano-Luc fused JNK2 (unknown origin) expressed in HEK293T cells pretreated for 3 hrs followed by K5-tarcer addition and measured after 1 hr by NanoBRET assay; format: cell-based
# Target sequence in this assay (P45984 whole entry, the tested form may be a part): as above
# [9] = target: T4, Mitogen-activated protein kinase 14; assay: Inhibition of GST-tagged human recombinant p38alpha expressed in Escherichia coli by Z'-LYTE assay
# [10] = target: T2, Mitogen-activated protein kinase 9; assay: Covalent binding affinity to JNK2 (unknown origin) assessed as Cys116 labelling at protein:compound concentration ratio of 1:5 incubated for 1 hr by capillary electrophoresis MS/MS analysis
# Method in brief: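 Purified JNK2 (5 μg) incubated 1 h at room temperature with 5-fold molar excess compound; intact mass by LC/MS, then trypsin digest and capillary electrophoresis-MS/MS database search for modified residue.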
# Target sequence in this assay (P45984 whole entry, looked up, the tested form may be a part): as the sequence (P45984 whole entry, the tested form may be a part) above
# [11] = target: T2, Mitogen-activated protein kinase 9; assay: Inhibition of wild type full length human JNK2 (M1 to Q382 residues) expressed in mammalian expression system at 1 uM by KinomeScan analysis
# Method in brief: (§2)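 KINOMEscan (ScanMAX) binding panel of >400 kinases, compound tested at 1 μM; reported as percent inhibition/score.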
# Target sequence in this assay (P45984 whole entry, looked up, the tested form may be a part): as the sequence (P45984 whole entry, the tested form may be a part) above
# [12] = target: T4, Mitogen-activated protein kinase 14; assay: Inhibition of wild type full length human p38 alpha (M1 to S360 residues) expressed in bacterial expression system at 1 uM by KinomeScan analysis; method in brief: as §2
# Homo sapiens [13] = species on record: Homo sapiens; assay: Inhibition of CK1gamma (unknown origin) at 1 uM by KinomeScan analysis
# Method in brief: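 KINOMEscan ScanMAX panel screened at 1 μM compound.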
# [14] = target: T3, 1-phosphatidylinositol 3-phosphate 5-kinase; assay: Inhibition of wild type partial length human PIKFYVE (F1512 to C2098 residues) expressed in mammalian expression system at 1 uM by KinomeScan analysis; method in brief: as §2
# [15] = target: T2, Mitogen-activated protein kinase 9; assay: Inhibition of JNK2 in human SUM159 cells at 1 uM by KiNativ Profiling analysis; format: cell-based; conditions: SUM159PT
# Method in brief: (§3)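 SUM159 cells treated with 1 μM compound, collected, PBS-washed and frozen; lysates probed with ATP/ADP-biotin acyl probe labelling catalytic lysine (KiNativ); protection from labelling measured.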
# Target sequence in this assay (P45984 whole entry, looked up, the tested form may be a part): as the sequence (P45984 whole entry, the tested form may be a part) above
# [16] = target: T4, Mitogen-activated protein kinase 14; assay: Inhibition of p38alpha in human SUM159 cells at 1 uM by KiNativ Profiling analysis; format: cell-based; conditions: SUM159PT
# Method in brief: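 SUM159 cells treated with 1 μM compound, then washed with PBS and frozen. Lysates were chased with a nonspecific ATP or ADP-biotin probe that labels the conserved catalytic lysine.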
# SUM159PT = assay: Inhibition of CK1gamma in human SUM159 cells at 1 uM by KiNativ Profiling analysis; format: cell-based; method in brief: as §3
# [17] = target: T3, 1-phosphatidylinositol 3-phosphate 5-kinase; assay: Inhibition of PIKFYVE in human SUM159 cells at 1 uM by KiNativ Profiling analysis; format: cell-based; conditions: SUM159PT; method in brief: as §3
# [18] = target: T3, 1-phosphatidylinositol 3-phosphate 5-kinase; assay: Inhibition of PIKFYVE in human MDA-MB-231 cells assessed as vacuole formation at 1 uM measured after 3 days by bright field microscopy; format: cell-based; conditions: time 3.0 day; method in brief: as §1
# [19] = target: T3, 1-phosphatidylinositol 3-phosphate 5-kinase; assay: Binding affinity to wild type partial length human PIKFYVE (F1512 to C2098 residues) expressed in mammalian expression system by KdELECT kinase assay
# [20] = target: T1, Mitogen-activated protein kinase 8; assay: Inhibition of wild type full length human JNK1 expressed in mammalian expression system at 1 uM by KinomeScan analysis; method in brief: as §2
# [21] = target: Mitogen-activated protein kinase 10 (Homo sapiens) (UniProt P53779); assay: Inhibition of human full length recombinant JNK3 at 1 uM by KinomeScan analysis; method in brief: as §2
# Sequence of Mitogen-activated protein kinase 10 (Homo sapiens) (P53779 whole entry): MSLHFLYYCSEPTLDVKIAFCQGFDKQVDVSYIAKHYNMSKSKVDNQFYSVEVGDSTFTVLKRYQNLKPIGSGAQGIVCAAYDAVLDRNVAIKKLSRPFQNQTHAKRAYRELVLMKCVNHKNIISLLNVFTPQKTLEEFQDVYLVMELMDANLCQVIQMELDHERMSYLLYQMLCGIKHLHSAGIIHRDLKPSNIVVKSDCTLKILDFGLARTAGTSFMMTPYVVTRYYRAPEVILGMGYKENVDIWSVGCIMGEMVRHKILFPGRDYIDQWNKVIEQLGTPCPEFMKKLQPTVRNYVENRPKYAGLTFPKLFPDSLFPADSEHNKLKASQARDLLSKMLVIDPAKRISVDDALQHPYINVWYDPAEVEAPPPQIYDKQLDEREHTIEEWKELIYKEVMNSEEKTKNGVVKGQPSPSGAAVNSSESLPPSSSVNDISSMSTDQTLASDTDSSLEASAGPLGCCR
# T1 sequence (P45983 whole entry): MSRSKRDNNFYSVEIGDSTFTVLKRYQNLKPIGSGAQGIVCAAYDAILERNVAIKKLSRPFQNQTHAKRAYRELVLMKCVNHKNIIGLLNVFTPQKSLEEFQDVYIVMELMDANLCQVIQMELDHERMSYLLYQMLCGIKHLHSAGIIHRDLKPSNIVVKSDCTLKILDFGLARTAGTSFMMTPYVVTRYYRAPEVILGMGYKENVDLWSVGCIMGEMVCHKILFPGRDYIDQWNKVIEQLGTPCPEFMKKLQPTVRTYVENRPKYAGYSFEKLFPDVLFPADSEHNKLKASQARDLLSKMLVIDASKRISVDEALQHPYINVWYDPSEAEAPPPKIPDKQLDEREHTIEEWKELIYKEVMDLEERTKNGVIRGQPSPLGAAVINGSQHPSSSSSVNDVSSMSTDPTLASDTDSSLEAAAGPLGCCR
# T3 sequence (Q9Y2I7 whole entry, the tested form may be a part): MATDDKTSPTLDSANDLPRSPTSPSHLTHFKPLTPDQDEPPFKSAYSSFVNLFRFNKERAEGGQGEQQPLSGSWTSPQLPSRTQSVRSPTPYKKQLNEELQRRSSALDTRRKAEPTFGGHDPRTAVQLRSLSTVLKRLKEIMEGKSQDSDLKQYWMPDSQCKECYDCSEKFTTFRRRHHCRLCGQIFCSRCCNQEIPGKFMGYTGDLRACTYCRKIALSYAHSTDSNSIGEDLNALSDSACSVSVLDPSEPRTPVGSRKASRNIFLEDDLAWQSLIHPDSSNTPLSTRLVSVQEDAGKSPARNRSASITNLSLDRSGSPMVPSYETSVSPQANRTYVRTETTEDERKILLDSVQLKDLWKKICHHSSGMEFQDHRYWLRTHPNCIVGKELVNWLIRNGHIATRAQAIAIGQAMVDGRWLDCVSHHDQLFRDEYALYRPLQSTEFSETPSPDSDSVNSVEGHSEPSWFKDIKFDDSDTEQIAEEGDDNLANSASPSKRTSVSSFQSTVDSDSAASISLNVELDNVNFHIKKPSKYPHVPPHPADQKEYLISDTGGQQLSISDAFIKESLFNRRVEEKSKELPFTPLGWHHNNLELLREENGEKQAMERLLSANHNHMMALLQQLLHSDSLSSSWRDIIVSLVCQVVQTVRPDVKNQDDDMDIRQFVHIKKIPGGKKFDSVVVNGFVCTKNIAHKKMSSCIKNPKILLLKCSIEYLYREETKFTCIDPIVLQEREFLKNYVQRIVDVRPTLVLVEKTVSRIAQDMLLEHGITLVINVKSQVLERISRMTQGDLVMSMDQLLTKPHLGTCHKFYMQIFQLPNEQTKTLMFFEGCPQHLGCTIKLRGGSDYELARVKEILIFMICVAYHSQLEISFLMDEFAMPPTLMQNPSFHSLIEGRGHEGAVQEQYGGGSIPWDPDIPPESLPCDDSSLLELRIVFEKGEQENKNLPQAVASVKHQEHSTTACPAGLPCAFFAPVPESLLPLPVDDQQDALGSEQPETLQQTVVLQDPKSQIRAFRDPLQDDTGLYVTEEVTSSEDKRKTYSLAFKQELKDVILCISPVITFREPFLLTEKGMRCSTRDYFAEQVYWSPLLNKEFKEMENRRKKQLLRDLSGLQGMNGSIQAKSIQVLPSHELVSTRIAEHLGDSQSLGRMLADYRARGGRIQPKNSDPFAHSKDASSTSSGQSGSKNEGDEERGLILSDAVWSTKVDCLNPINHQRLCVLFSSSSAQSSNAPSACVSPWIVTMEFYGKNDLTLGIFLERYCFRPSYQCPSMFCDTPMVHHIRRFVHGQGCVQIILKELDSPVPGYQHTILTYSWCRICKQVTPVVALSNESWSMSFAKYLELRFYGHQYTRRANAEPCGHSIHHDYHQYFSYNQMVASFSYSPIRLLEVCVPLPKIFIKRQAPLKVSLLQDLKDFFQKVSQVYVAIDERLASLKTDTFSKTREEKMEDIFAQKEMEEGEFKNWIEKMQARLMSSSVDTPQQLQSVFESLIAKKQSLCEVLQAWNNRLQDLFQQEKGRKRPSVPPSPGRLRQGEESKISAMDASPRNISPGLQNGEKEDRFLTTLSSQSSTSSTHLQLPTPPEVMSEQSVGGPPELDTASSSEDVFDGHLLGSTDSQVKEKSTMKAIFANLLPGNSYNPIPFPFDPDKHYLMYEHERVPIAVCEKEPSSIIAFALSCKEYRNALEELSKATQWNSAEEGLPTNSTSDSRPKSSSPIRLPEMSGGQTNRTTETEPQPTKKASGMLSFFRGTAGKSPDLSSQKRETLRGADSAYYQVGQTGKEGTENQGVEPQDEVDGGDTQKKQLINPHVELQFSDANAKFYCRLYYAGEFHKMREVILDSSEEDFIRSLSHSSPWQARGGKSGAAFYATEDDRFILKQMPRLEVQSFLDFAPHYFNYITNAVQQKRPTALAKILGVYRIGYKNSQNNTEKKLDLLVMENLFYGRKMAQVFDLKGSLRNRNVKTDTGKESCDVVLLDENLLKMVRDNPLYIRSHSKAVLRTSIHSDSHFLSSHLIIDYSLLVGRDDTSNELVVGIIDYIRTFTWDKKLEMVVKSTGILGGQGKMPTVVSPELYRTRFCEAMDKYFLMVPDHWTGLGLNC
# T4 sequence (Q16539 whole entry, the tested form may be a part): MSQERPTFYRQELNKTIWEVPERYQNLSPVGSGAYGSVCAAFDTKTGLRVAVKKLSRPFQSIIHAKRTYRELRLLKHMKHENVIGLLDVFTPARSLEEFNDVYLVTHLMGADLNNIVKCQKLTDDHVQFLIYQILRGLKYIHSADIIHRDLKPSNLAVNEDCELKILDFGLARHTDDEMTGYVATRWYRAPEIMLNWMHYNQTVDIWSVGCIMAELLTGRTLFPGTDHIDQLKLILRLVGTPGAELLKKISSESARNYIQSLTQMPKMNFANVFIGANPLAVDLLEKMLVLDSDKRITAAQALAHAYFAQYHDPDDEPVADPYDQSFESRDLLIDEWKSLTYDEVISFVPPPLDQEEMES
compound,measurement,setting,value
Cc1cccn2nc(-c3ccccc3)c(-c3ccnc(N[C@H]4CCN(C(=O)c5ccc(NC(=O)/C=C/CN(C)C)cc5)C4)n3)c12,Ratio IC50,Homo sapiens [1],8
CN(C)C/C=C/C(=O)Nc1ccc(C(=O)N2CC[C@H](Nc3nccc(-c4c(-c5ccc(Cl)cc5)nn5ccccc45)n3)C2)cc1,IC50,[2],62 nM
same,IC50,[3],7 nM
same,Ratio IC50,Homo sapiens [1],9
CN(C)CCCC(=O)Nc1ccc(C(=O)N2CC[C@H](Nc3nccc(-c4c(-c5ccccc5)nn5ccccc45)n3)C2)cc1,IC50,[4],> 3000 nM
same,inhibition,[5],inactive
CN(C)C/C=C/C(=O)Nc1ccc(C(=O)N2CC[C@H](Nc3nccc(-c4c(-c5ccc(F)cc5)nn5ccccc45)n3)C2)cc1,IC50,[2],67 nM
same,IC50,[3],4 nM
same,Ratio IC50,Homo sapiens [1],17
O[C@H]1CC[C@H](Nc2ncc3nc(Nc4c(F)cc(F)cc4F)n([C@H]4CCOC4)c3n2)CC1 [TANZISERTIB],Activity,MM1.S,inactive
same,IC50,[6],> 30000 nM
same,Activity,HAP1,inactive
C[C@H]1CN(C(=O)c2ccc(NC(=O)CCCN(C)C)cc2)C[C@H]1Nc1nccc(-c2c(-c3ccccc3)nn3ccccc23)n1,inhibition,[7],Active
same,IC50,[8],1700 nM
same,Activity,MM1.S,inactive
same,IC50,[9],15 nM
CN(C)C/C=C/C(=O)Nc1ccc(C(=O)N2CC[C@H](Nc3nccc(-c4c(-c5ccccc5)nn5ccccc45)n3)C2)cc1,IC50,[2],166 nM
same,IC50,[3],5 nM
same,Ratio IC50,Homo sapiens [1],33
same,Activity,[10],100%
same,inhibition,[11],Active
same,inhibition,[12],Active
same,inhibition,Homo sapiens [13],Active
same,inhibition,[14],Active
same,inhibition,[15],Active
same,inhibition,[16],Active
same,inhibition,SUM159PT,Active
same,inhibition,[17],Active
same,inhibition,[18],Active
same,Kd,[19],270 nM
same,IC50,[4],292 nM
same,inhibition,[20],Active
same,inhibition,[21],Active
CN(C)C/C=C/C(=O)Nc1ccc(C(=O)N2CC[C@H](Nc3nccc(-c4c(-c5cccc(Cl)c5)nn5ccccc45)n3)C2)cc1,IC50,[2],74 nM
same,IC50,[3],4 nM
same,Ratio IC50,Homo sapiens [1],19
CN(C)C/C=C/C(=O)Nc1ccc(C(=O)N2CCC[C@@H](Nc3nccc(-c4c(-c5ccccc5)nn5ccccc45)n3)C2)cc1,IC50,[2],470 nM
same,IC50,[3],17 nM
same,Ratio IC50,Homo sapiens [1],28
